# Measured values reported in ChEMBL document CHEMBL1806473, “Structure-based optimization of click-based histone deacetylase inhibitors” (Eur J Med Chem, 2011).
# Key:
# [1] = system: HOP-62; experiment: Cytotoxicity against human HOP62 cells; assay type: cell-based
# Procedure, shortened: (§1)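 Tested in the NCI in vitro disease-oriented human tumour cell line screen, with screening performed by NCI. Growth was read by SRB signal over the drug incubation period at five concentrations: 100, 10, 1.0, 0.1 and 0.01 μM. GI50 is the concentration that reduces growth of treated cells to half that of control cells.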
# [2] = system: OVCAR-4; experiment: Antiproliferative activity against human OVCAR4 cells by SRB assay; assay type: functional
# Procedure, shortened: (§2)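 Tested in the NCI in vitro human tumor cell line screen, run by the National Cancer Institute. Each compound was given at five concentrations (100, 10, 1.0, 0.1 and 0.01 μM). GI50 is the drug concentration that reduces growth of treated cells to half that of control cells during drug incubation, judged from the SRB signal.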
# [3] = system: NCI-H522; experiment: Cytotoxicity against human NCI-H522 cells; assay type: cell-based; procedure, shortened: as §1
# [4] = system: HL-60(TB); experiment: Cytotoxicity against human HL-60(TB) cells; assay type: cell-based
# [5] = system: MOLT-4; experiment: Antiproliferative activity against human MOLT4 cells by SRB assay; assay type: functional; procedure, shortened: as §2
# [6] = system: EKVX; experiment: Antiproliferative activity against human EKVX cells by SRB assay; assay type: functional; procedure, shortened: as §2
# [7] = system: EKVX; experiment: Cytotoxicity against human EKVX cells; assay type: cell-based; procedure, shortened: as §1
# [8] = system: MDA-MB-435; experiment: Antiproliferative activity against human MDA-MB-435 cells by SRB assay; assay type: functional; procedure, shortened: as §2
# [9] = system: PC-3; experiment: Cytotoxicity against human PC3 cells; assay type: cell-based
# [10] = system: OVCAR-3; experiment: Cytotoxicity against human OVCAR3 cells; assay type: cell-based; procedure, shortened: as §1
# [11] = system: CAKI-1; experiment: Antiproliferative activity against human Caki1 cells by SRB assay; assay type: functional; procedure, shortened: as §2
# [12] = molecular target: Histone deacetylase; experiment: Inhibition of HDAC in human HeLa cells using Ac-Arg-Gly-Lys(Ac)-AMC as fluorescent substrate after 20 mins by fluorescence assay; assay type: cell-based
# [13] = system: M14; experiment: Antiproliferative activity against human M14 cells by SRB assay; assay type: functional; procedure, shortened: as §2
# [14] = system: MDA-MB-231; experiment: Antiproliferative activity against human MDA-MB-231 cells by SRB assay; assay type: functional; procedure, shortened: as §2
# [15] = system: KM12; experiment: Antiproliferative activity against human KM12 cells by SRB assay; assay type: functional; procedure, shortened: as §2
# [16] = system: SK-OV-3; experiment: Cytotoxicity against human SKOV3 cells; assay type: cell-based
# [17] = system: SK-MEL-28; experiment: Antiproliferative activity against human SK-MEL-28 cells by SRB assay; assay type: functional; procedure, shortened: as §2
# [18] = system: SNB-19; experiment: Antiproliferative activity against human SNB19 cells by SRB assay; assay type: functional; procedure, shortened: as §2
# [19] = system: SN12C; experiment: Cytotoxicity against human SN12C cells; assay type: cell-based
# Procedure, shortened: (§3)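 Screened by NCI in its in vitro disease-oriented human tumour cell line panel. Compounds tested at five concentrations (100, 10, 1.0, 0.1 and 0.01 μM). Growth read by sulforhodamine B (SRB) signal. GI50 is the concentration reducing growth of treated cells to half that of control cells during the drug incubation.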
# [20] = system: NCI-H23; experiment: Cytotoxicity against human NCI-H23 cells; assay type: cell-based
# [21] = system: LOX IMVI; experiment: Antiproliferative activity against human LOXIMVI cells by SRB assay; assay type: functional; procedure, shortened: as §2
# [22] = system: SF-295; experiment: Antiproliferative activity against human SF295 cells by SRB assay; assay type: functional; procedure, shortened: as §2
# [23] = system: HT-29; experiment: Cytotoxicity against human HT-29 cells; assay type: cell-based; procedure, shortened: as §1
# [24] = system: CAKI-1; experiment: Cytotoxicity against human Caki1 cells; assay type: cell-based
# [25] = system: RPMI-8226; experiment: Cytotoxicity against human RPMI8226 cells; assay type: cell-based; procedure, shortened: as §1
# [26] = system: NCI-H322M; experiment: Antiproliferative activity against human NCI-H322M cells by SRB assay; assay type: functional; procedure, shortened: as §2
# [27] = system: SK-MEL-28; experiment: Cytotoxicity against human SK-MEL-28 cells; assay type: cell-based
# [28] = system: 786-0; experiment: Cytotoxicity against human 786-0 cells; assay type: cell-based
# [29] = system: CCRF-CEM; experiment: Cytotoxicity against human CCRF-CEM cells; assay type: cell-based
# [30] = system: M14; experiment: Cytotoxicity against human M14 cells; assay type: cell-based
# [31] = system: UACC-62; experiment: Antiproliferative activity against human UACC62 cells by SRB assay; assay type: functional
# Procedure, shortened: (§4)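 Cell growth was tested in the NIH in vitro disease-oriented human tumor cell line screen, which NCI ran for these compounds. Compounds were tested at five concentrations (100, 10, 1.0, 0.1 and 0.01 μM), and growth was read by SRB signal. GI50 is the drug concentration that reduces growth of treated cells to half that of control cells during drug incubation.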
# [32] = system: RXF 393; experiment: Antiproliferative activity against human RXF393 cells by SRB assay; assay type: functional; procedure, shortened: as §2
# [33] = system: MCF7; experiment: Cytotoxicity against human MCF7 cells; assay type: cell-based
# [34] = system: HCT-15; experiment: Cytotoxicity against human HCT15 cells; assay type: cell-based; procedure, shortened: as §1
# [35] = system: OVCAR-8; experiment: Antiproliferative activity against human OVCAR8 cells by SRB assay; assay type: functional; procedure, shortened: as §2
# [36] = system: SF-268; experiment: Cytotoxicity against human SF268 cells; assay type: cell-based; procedure, shortened: as §1
# [37] = system: TK-10; experiment: Cytotoxicity against human TK10 cells; assay type: cell-based; procedure, shortened: as §3
# [38] = system: IGROV-1; experiment: Antiproliferative activity against human IGROV1 cells by SRB assay; assay type: functional; procedure, shortened: as §2
# [39] = system: MDA-MB-468; experiment: Antiproliferative activity against human MDA-MB-468 cells by SRB assay; assay type: functional; procedure, shortened: as §2
# [40] = system: UACC-257; experiment: Antiproliferative activity against human UACC257 cells by SRB assay; assay type: functional; procedure, shortened: as §4
# [41] = Cytotoxicity against human Hs 578T cells; assay type: cell-based
# [42] = system: SW-620; experiment: Antiproliferative activity against human SW620 cells by SRB assay; assay type: functional; procedure, shortened: as §4
# [43] = system: UO-31; experiment: Cytotoxicity against human UO31 cells; assay type: cell-based; procedure, shortened: as §3
# [44] = system: A498; experiment: Antiproliferative activity against human A498 cells by SRB assay; assay type: functional; procedure, shortened: as §2
# [45] = system: T47D; experiment: Cytotoxicity against human T47D cells; assay type: cell-based; procedure, shortened: as §3
# [46] = system: SK-MEL-2; experiment: Cytotoxicity against human SK-MEL-2 cells; assay type: cell-based; procedure, shortened: as §1
# [47] = system: SK-MEL-5; experiment: Cytotoxicity against human SK-MEL-5 cells; assay type: cell-based
# [48] = system: DU-145; experiment: Antiproliferative activity against human DU145 cells by SRB assay; assay type: functional; procedure, shortened: as §2
# [49] = system: MDA-MB-231; experiment: Cytotoxicity against human MDA-MB-231 cells; assay type: functional; procedure, shortened: as §1
# [50] = system: UACC-257; experiment: Cytotoxicity against human UACC257 cells; assay type: cell-based; procedure, shortened: as §3
# [51] = system: SNB-19; experiment: Cytotoxicity against human SNB19 cells; assay type: cell-based; procedure, shortened: as §3
# [52] = system: TK-10; experiment: Antiproliferative activity against human TK10 cells by SRB assay; assay type: functional; procedure, shortened: as §4
# [53] = system: HCT-15; experiment: Antiproliferative activity against human HCT15 cells by SRB assay; assay type: functional; procedure, shortened: as §2
# [54] = system: OVCAR-8; experiment: Cytotoxicity against human OVCAR8 cells; assay type: cell-based
# [55] = system: NCI-H522; experiment: Antiproliferative activity against human NCI-H522 cells by SRB assay; assay type: functional; procedure, shortened: as §2
# [56] = system: A498; experiment: Cytotoxicity against human A498 cells; assay type: cell-based
# [57] = system: KM12; experiment: Cytotoxicity against human KM12 cells; assay type: cell-based
# [58] = system: 786-0; experiment: Antiproliferative activity against human 786-0 cells by SRB assay; assay type: functional; procedure, shortened: as §2
# [59] = system: NCI-H226; experiment: Antiproliferative activity against human NCI-H226 cells by SRB assay; assay type: functional; procedure, shortened: as §2
# [60] = system: SF-539; experiment: Antiproliferative activity against human SF539 cells by SRB assay; assay type: functional; procedure, shortened: as §2
# [61] = system: COLO 205; experiment: Antiproliferative activity against human COLO205 cells by SRB assay; assay type: functional; procedure, shortened: as §2
# [62] = system: Malme-3M; experiment: Antiproliferative activity against human MALME-3M cells by SRB assay; assay type: functional; procedure, shortened: as §2
# [63] = system: NCI-H23; experiment: Antiproliferative activity against human NCI-H23 cells by SRB assay; assay type: functional; procedure, shortened: as §2
structure (smiles),measurement,setting,value
CC(/C=C/c1ccccc1)n1cc(/C=C/C(=O)NO)nn1 (stereo not drawn),LC50,[1],48.2 µM
same,GI50,[2],636 nM
same,LC50,[3],3.62 µM
same,LC50,[4],> 100 µM
same,GI50,[5],377 nM
same,GI50,[6],2090 nM
same,LC50,[7],> 100 µM
same,GI50,[8],440 nM
same,LC50,[9],> 100 µM
same,LC50,[10],7.33 µM
same,GI50,[11],401 nM
same,IC50,[12],62 nM
same,GI50,[13],777 nM
same,GI50,[14],1380 nM
same,GI50,[15],1290 nM
same,LC50,[16],21.8 µM
same,GI50,[17],819 nM
same,GI50,[18],1870 nM
same,LC50,[19],> 100 µM
same,LC50,[20],6.61 µM
same,GI50,[21],438 nM
same,GI50,[22],1060 nM
same,LC50,[23],33.9 µM
same,LC50,[24],34.7 µM
same,LC50,[25],> 100 µM
same,GI50,[26],1280 nM
same,LC50,[27],24.5 µM
same,LC50,[28],9.03 µM
same,LC50,[29],> 100 µM
same,LC50,[30],9.08 µM
same,GI50,[31],524 nM
same,GI50,[32],1410 nM
same,LC50,[33],> 100 µM
same,LC50,[34],42.8 µM
same,GI50,[35],232 nM
same,LC50,[36],12.2 µM
same,LC50,[37],31.9 µM
same,GI50,[38],564 nM
same,GI50,[39],299 nM
same,GI50,[40],1350 nM
same,LC50,[41],> 100 µM
same,GI50,[42],383 nM
same,LC50,[43],66.7 µM
same,GI50,[44],472 nM
same,LC50,[45],7.63 µM
same,LC50,[46],37 µM
same,LC50,[47],4.52 µM
same,GI50,[48],803 nM
same,LC50,[49],> 100 µM
same,LC50,[50],> 100 µM
same,LC50,[51],37.6 µM
same,GI50,[52],582 nM
same,GI50,[53],2090 nM
same,LC50,[54],6.91 µM
same,GI50,[55],173 nM
same,LC50,[56],4.83 µM
same,LC50,[57],6.82 µM
same,GI50,[58],1640 nM
same,GI50,[59],2350 nM
same,GI50,[60],934 nM
same,GI50,[61],469 nM
same,GI50,[62],279 nM
same,GI50,[63],1250 nM
